# Experimental data: PMC8849394 (Science Advances, 2022)
# Ends that are not written are not given here. * marks the point of attachment. FITC = O=C1OC2(c3ccc(O)cc3Oc3cc(O)ccc32)c2ccc(NC(=S)*)cc21
# How the values were obtained:
# mouse SCLC cells (RP-1) = assay: MTT cell viability, mouse SCLC cells RP-1; assay type: cell-based; conditions: RP-1, MTT, n = 3
# In short: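 Murine SCLC cells derived from Rb1/Trp53-mutant mouse lung tumors are grown in RPMI1640 with 10% bovine growth serum. Cells are seeded at 1×10^4 per well and treated with bromodomain- or HAT-domain-targeting test compounds. Over 0 to 4 or 6 days, MTT (0.5 mg/ml final) is added for 4 h at 37°C and OD is read at 590 nm, minus a vehicle blank. Triplicates; n = 3.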
# human SCLC cell lines [1] = assay: MTT cell viability / short-term proliferation, human SCLC lines; assay type: cell-based
# [2] = tested on: human NSCLC (lung adenocarcinoma) cell lines; assay: MTT cell viability / short-term proliferation, human NSCLC lines; assay type: cell-based; conditions: for growth of NSCLC cells under BRD/HAT inhibitors: MTT
# CREBBP = assay: Anti-FLAG immunoprecipitation/immunoblot for CREBBP in H524 cell extracts; assay type: cell-based, human; conditions: FLAG-tagged M/M, IP relative to input, n = 3
# In short: (§1)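 H524 cells express FLAG-tagged M/M fusion peptide from a doxycycline-inducible promoter. Cells are lysed in RIPA (pH 8.0, with protease inhibitors). Lysates are immunoprecipitated with anti-FLAG or control IgG overnight at 4°C, then protein A/G agarose is added for 4 h at 4°C. Eluates are immunoblotted for FLAG, EP300 and CREBBP. IP band intensity is expressed relative to 5% input; n = 3; unpaired t test.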
# H524 SCLC cells = assay: RNA sequencing, GSEA and KEGG analysis, H524 cells; assay type: cell-based, human; conditions: H524, M/M vs M/M-5A
# In short: (§2)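 SCLC cells express M/M or M/M-5A peptide under a doxycycline-inducible promoter. mRNA is oligo(dT)-purified from 500 ng total RNA, and 100-bp single-end reads are sequenced on an Illumina NextSeq2000. Differential expression signatures come from comparing TPM between experimental and control groups. GSEA is run on the signature using Molecular Signatures Database v7.4 gene sets.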
# EP300 = assay: Anti-FLAG immunoprecipitation/immunoblot for EP300 in H524 cell extracts; assay type: cell-based, human; conditions: FLAG-tagged M/M, IP relative to input, n = 3
# In short: as §1
# H209 SCLC cells = assay: RNA sequencing, GSEA and KEGG analysis, H209 cells; assay type: cell-based, human
# In short: as §2
# [3] = molecular target: FITC-labeled MYB peptide (MYB25); assay: fluorescence polarisation
# [4] = molecular target: rhodamine-labeled MLL peptide (MLL25); assay: fluorescence polarisation
# [5] = molecular target: purified KIX domain of CREBBP (Mus musculus, UniProt P45481); assay: FP assay, direct binding of fluorophore-labeled peptides to CREBBP KIX
# Sequence of purified KIX domain of CREBBP (P45481 585-672): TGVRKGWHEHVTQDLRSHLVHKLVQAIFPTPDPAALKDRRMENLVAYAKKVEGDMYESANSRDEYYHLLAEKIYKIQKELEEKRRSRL
# In short: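 CREBBP KIX domain (87 residues, 585-672) was expressed from pMAL-c5E in E. coli Rosetta (DE3) and purified by affinity then anion-exchange chromatography. FP probes were N-terminally FITC-labelled MYB peptide and rhodamine-labelled MLL peptide, each at 0.5 µM, in 50 mM Hepes (pH 7.5) with 50 mM NaCl. Plates were incubated 30 min in the dark at room temperature, then read for polarization.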
# [6] = tested on: human NSCLC (lung adenocarcinoma) cell lines; assay: Soft agar colony formation, human NSCLC lines; assay type: cell-based; conditions: 2 μM in DMSO; H1650 (fig. S8A); n = 3
# [7] = tested on: interaction between CREB1 and the KIX domain of EP300; conditions: cited from earlier work
# human SCLC cell lines [8] = assay: Soft agar colony formation, human SCLC lines; assay type: cell-based; conditions: 2 μM in DMSO; H69, H209, H524; n = 3
# [9] = tested on: interaction between CREB1 and the KIX domain of CREBBP; conditions: cited from earlier work
# EP300 KIX domain = EP300 KIX domain (human, UniProt Q09472 565-652); assay: fluorescence polarisation
# Sequence of EP300 KIX domain (Q09472 565-652): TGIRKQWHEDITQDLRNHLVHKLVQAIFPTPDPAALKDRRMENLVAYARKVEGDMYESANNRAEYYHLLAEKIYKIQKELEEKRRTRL
# A627D EP300 KIX = A627D EP300 KIX (human, UniProt Q09472 565-652, A627D); assay: fluorescence polarisation
# Sequence of A627D EP300 KIX (Q09472 565-652 A627D): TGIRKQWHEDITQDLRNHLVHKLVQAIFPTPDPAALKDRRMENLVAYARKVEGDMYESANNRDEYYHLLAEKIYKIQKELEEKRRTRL
molecule,measurement,setting,value
CC1=NN(c2ccc(C(=O)O)cc2)C(=O)/C1=C\c1ccc(-c2cc(C)c(C)cc2[N+](=O)[O-])o1 [C646],growth of mouse SCLC cells,mouse SCLC cells (RP-1),did not have any significant effect on the growth
same,growth of human SCLC cells under BRD/HAT inhibitors,"human SCLC cell lines [1]; MTT, n = 3",either insignificant or modest
same,growth of NSCLC cells under BRD/HAT inhibitors,[2]; n = 3,dose-dependent effects on NSCLC lines
H-SDDGNILPSDIMDFVLKNTPSMQALGESGGDEDPEKEKRIKELELLLMSTENELKGQQAL-OH [M/M],binding to CREBBP in cells,CREBBP,confirmed the binding of M/M to both EP300 and CREBBP
same,"gene set enrichment (GSEA), TF target genes",H524 SCLC cells,"significantly enriched in the gene sets related to MYB, ATF4, CREB1, and CREBP1/JUN targets"
same,short-term proliferation of SCLC cells,"human SCLC cell lines [1]; doxycycline-inducible lentiviral expression of peptide, MTT, n = 3",inhibited the short-term proliferation
same,"growth of lung adenocarcinoma cells, MTT","[2]; doxycycline-inducible lentiviral expression of peptide, n = 3",did not detectably affect the growth of lung adenocarcinoma cell lines
same,binding to EP300 in cells,EP300,confirmed the binding of M/M to both EP300 and CREBBP
same,preference EP300 over CREBBP in cells,EP300,bound preferentially to EP300 than to CREBBP
same,"gene set enrichment (GSEA), TF target genes","H209 SCLC cells; H209, M/M vs M/M-5A","significantly enriched in the gene sets related to MYB, ATF4, CREB1, and CREBP1/JUN targets"
same,KEGG pathway small cell lung cancer,H209 SCLC cells; M/M-expressing H209 vs M/M-5A,down-regulated in M/M-expressing H209 cells
COc1ccc(CCc2nc3cc(-c4c(C)noc4C)ccc3n2C[C@H](C)N2CCOCC2)cc1Cl [SGC-CBP30],growth of mouse SCLC cells,mouse SCLC cells (RP-1),did not have any significant effect on the growth
same,growth of human SCLC cells under BRD/HAT inhibitors,"human SCLC cell lines [1]; MTT, n = 3",either insignificant or modest
same,growth of NSCLC cells under BRD/HAT inhibitors,[2]; n = 3,dose-dependent effects on NSCLC lines
D647A CREBBP KIX domain (from UniProt Q92793 585-672) (domain or fragment),Kd,[3],6.7 µM
CREBBP KIX domain (from UniProt Q92793 585-672) (domain or fragment),Kd,[3],22 µM
same,Kd,[4],94 µM
CCC(=O)N1CCOc2c(cc(-c3ccc(OC)c(OC)c3)cc2OC[C@H]2CCCN(C)C2)C1 [I-CBP112],growth of mouse SCLC cells,mouse SCLC cells (RP-1),did not have any significant effect on the growth
same,growth of human SCLC cells under BRD/HAT inhibitors,"human SCLC cell lines [1]; MTT, n = 3",either insignificant or modest
same,growth of NSCLC cells under BRD/HAT inhibitors,[2]; n = 3,dose-dependent effects on NSCLC lines
SDDGNILPSDIMDFVLKNTPSMQAL [MLL25],Kd,[5],94 ± 11 µM
"O=C(Nc1ccc(Cl)cc1)c1cc2ccccc2cc1OP(=O)(O)O [KG-501, 2-naphthol-AS-E-phosphate]","soft agar colony formation of NSCLC lines, KG-501",[6],did not have a significant effect on NSCLC cell lines
same,"short-term growth of SCLC lines, KG-501",human SCLC cell lines [1]; in culture,inhibited the short-term growth of SCLC lines in culture
same,"short-term growth of NSCLC lines, KG-501",[2]; in culture,did not have a significant effect on NSCLC cell lines
same,inhibition of CREB1-EP300 KIX interaction,[7],shown to inhibit the interaction between CREB1 and the KIX domains of EP300 and CREBBP
same,"soft agar colony formation of SCLC lines, KG-501",human SCLC cell lines [8],inhibited the short-term growth of SCLC lines in culture and colony formation in soft agar
same,inhibition of CREB1-CREBBP KIX interaction,[9],shown to inhibit the interaction between CREB1 and the KIX domains of EP300 and CREBBP
{FITC}-KEKRIKELELLLMSTENELKGQQAL [FITC-labeled MYB peptide (MYB25)],Kd,EP300 KIX domain,3.8 ± 0.2 µM
same,Kd,A627D EP300 KIX,23 ± 6.2 µM
SDDGNILPSDIMDFVLKNTPSMQAL (also: rhodamine label) [rhodamine-labeled MLL peptide (MLL25)],Kd,EP300 KIX domain,40 ± 14 µM
same,Kd,A627D EP300 KIX,80 ± 8.5 µM
